Measurements taken from ChEMBL document CHEMBL6115053, “Optimization and Characterization of N-Acetamide Indoles as Antimalarials That Target PfATP4” (J Med Chem, 2025).
In brackets after ≈: the same amount, converted by molar mass. Activity calls are given as the source filed them. No cut-off for these calls is given here.

Assays:
Plasmodium falciparum [1] = assay: Antiplasmodial activity against asexual Plasmodium falciparum 3D7 infected in human […] cells assessed as reduction in parasite growth measured for 72 hrs by LDH assay; format: functional, organism-based; conditions: 3D7, 72 h
HepG2 = assay: Cytotoxicity against human HepG2 cells assessed as inhibition of cell growth incubated for 48 hrs by celltiterglo assay; format: toxicity, cell-based; conditions: hepg2, 48 h
[2] = Aqueous solubility in PBS buffer at pH 7.4; format: physicochemical
[3] = Metabolic stability in human liver microsome assessed as intrinsic clearance; format: ADME; conditions: microsomes
[4] = Metabolic stability in mouse liver microsome assessed as intrinsic clearance; format: ADME; conditions: microsomes
[5] = Metabolic stability in rat hepatocyte […] assessed as intrinsic clearance measured per 10^6 cells; format: ADME, cell-based; conditions: hepatocytes
[6] = Lipophilicity, logD of compound at pH 7.4 by shake-flask method; format: physicochemical; conditions: buffer
Plasmodium falciparum [7] = assay: Antiplasmodial activity against Plasmodium falciparum 3D7 infected in human […] cells incubated for 72 hrs; format: functional, organism-based; conditions: 3D7, 72 h
Plasmodium falciparum [8] = assay: Antiplasmodial activity against W454-resistant population 1 Plasmodium falciparum 3D7 harboring Plasmodium falciparum ATP4 L928F mutant by LDH assay; format: functional, organism-based
Plasmodium falciparum [9] = assay: Antiplasmodial activity against W454-resistant population 2 Plasmodium falciparum 3D7 harboring Plasmodium falciparum ATP4 L928F mutant by LDH assay; format: functional, organism-based
Plasmodium falciparum [10] = assay: Antiplasmodial activity against W454-resistant population 3 Plasmodium falciparum 3D7 harboring Plasmodium falciparum ATP4 L928F mutant by LDH assay; format: functional, organism-based
Plasmodium falciparum [11] = assay: Antiplasmodial activity against Plasmodium falciparum Dd2-B2; format: functional, organism-based
Plasmodium falciparum [12] = assay: Antiplasmodial activity against Plasmodium falciparum Dd2-B2 assessed as parasite clearance at 3 times IC90 incubated for 5 days; format: functional, organism-based; conditions: time 5.0 day
Plasmodium falciparum [13] = assay: Antiplasmodial activity against Plasmodium falciparum Dd2-B2 assessed as parasite clearance at 3 times IC90 incubated for 42 days by flow cytometry analysis; format: functional, organism-based; conditions: time 42.0 day
Plasmodium falciparum [14] = assay: Antiplasmodial activity against Plasmodium falciparum Dd2-B2 assessed as reduction in recrudescence measured for 42 days by flow cytometry; format: functional, organism-based; conditions: time 42.0 day
Plasmodium falciparum [15] = assay: Antiplasmodial activity against asexual blood stage Plasmodium falciparum Dd2-B2 assessed as parasite recrudescence by measuring minimum inoculum of resistance measured for 40 days by flow cytometry; format: functional; conditions: time 40 day
Plasmodium falciparum [16] = assay: Antiplasmodial activity against Plasmodium falciparum 3D7 harboring Plasmodium falciparum ATP4 […] mutant by SYBR green staining based flow cytometry analysis; format: functional, organism-based
Plasmodium falciparum [17] = assay: Antiplasmodial activity against multidrug-resistant Plasmodium falciparum Dd2 harboring plasmodium falciparum ATP4 I398F/P990R/D1247Y mutant by SYBR green staining based analysis; format: functional, organism-based
Plasmodium falciparum [18] = assay: Antiplasmodial activity against multidrug-resistant Plasmodium falciparum Dd2 harboring plasmodium falciparum ATP4 G358S mutant by SYBR green staining based analysis; format: functional, organism-based
Plasmodium falciparum [19] = assay: Antiplasmodial activity against N-(2,6-difluorophenyl)-2-(6-(5-methyl-1,3,4-oxadiazol-2-yl)-1H-indol-1-yl)acetamide-resistant Plasmodium falciparum Dd2 harboring plasmodium falciparum ATP4 F156L mutant by SYBR green staining based analysis; format: functional, organism-based
Plasmodium falciparum [20] = assay: Antiplasmodial activity against N-(2,6-difluorophenyl)-2-(6-(5-methyl-1,3,4-oxadiazol-2-yl)-1H-indol-1-yl)acetamide-resistant Plasmodium falciparum Dd2 harboring plasmodium falciparum ATP4 D425E mutant by SYBR green staining based analysis; format: functional, organism-based
Plasmodium falciparum [21] = assay: Antiplasmodial activity against N-(2,6-difluorophenyl)-2-(6-(5-methyl-1,3,4-oxadiazol-2-yl)-1H-indol-1-yl)acetamide-resistant Plasmodium falciparum Dd2 harbouring ATP4 genome with 2.8 fold CNV by SYBR green staining based analysis; format: functional, organism-based
Plasmodium falciparum [22] = assay: Antiplasmodial activity against Plasmodium falciparum 3D7 infected in RBC assessed as reduction in parasite growth measured for 8 hrs by Giemsa-staining based microscopic analysis; format: functional, organism-based
Procedure, shortened: (§1)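 Giemsa-stained thin smears were read at 8 h and the percentages of extracellular and intracellular parasites counted, compared with untreated parasites at 0 h.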

Plasmodium falciparum [23] = assay: Antiplasmodial activity against Plasmodium falciparum 3D7 infected in RBC assessed as reduction in extracellular parasite growth at 0.03 uM measured for 8 hrs by Giemsa-staining based microscopic analysis; format: functional; parameters: scale not given: the % may be the effect or the level left; procedure, shortened: as §1
Plasmodium falciparum [24] = assay: Antimalarial activity against Plasmodium falciparum NF54 infected assessed as inhibition of male gamete formation incubated for 48 hrs by automated bright field microscopic analysis; format: functional, organism-based; conditions: NF54, 48 h
Plasmodium falciparum [25] = assay: Antimalarial activity against Plasmodium falciparum NF54 infected assessed as inhibition of female gamete formation incubated for 48 hrs by automated bright field microscopic analysis; format: functional, organism-based; conditions: NF54, 48 h
Plasmodium falciparum [26] = assay: Antiplasmodial activity against Plasmodium falciparum 3D7 infected in RBC assessed as reduction in nucleotide level at 20 nM incubated for 5 hrs by LC-MS analysis; format: functional, organism-based
Plasmodium falciparum [27] = assay: Antiplasmodial activity against Plasmodium falciparum 3D7 infected in RBC assessed as reduction in pyrimidine-deoxyribonucleotides level at 20 nM incubated for 5 hrs by LC-MS analysis; format: functional, organism-based
Plasmodium falciparum [28] = assay: Antiplasmodial activity against Plasmodium falciparum 3D7 infected in RBC assessed as reduction in deoxythymidine triphosphate level at 20 nM incubated for 5 hrs by LC-MS analysis; format: functional, organism-based
Plasmodium falciparum [29] = assay: Antiplasmodial activity against Plasmodium falciparum 3D7 infected in RBC assessed as reduction in deoxythymidine diphosphate level at 20 nM incubated for 5 hrs by LC-MS analysis; format: functional, organism-based
Plasmodium falciparum [30] = assay: Antiplasmodial activity against Plasmodium falciparum 3D7 infected in RBC assessed as reduction in deoxycytidine monophosphate level at 20 nM incubated for 5 hrs by LC-MS analysis; format: functional, organism-based
Plasmodium falciparum [31] = assay: Antiplasmodial activity against Plasmodium falciparum 3D7 infected in RBC assessed as reduction in extracellular parasite growth at 6.7 nM measured for 8 hrs by Giemsa-staining based microscopic analysis; format: functional; parameters: scale not given: the % may be the effect or the level left; procedure, shortened: as §1
[32] = Permeability across basolateral to apical side in human Caco-2 cells; format: ADME, cell-based
[33] = Permeability across apical to basolateral side in human Caco-2 cells; format: ADME, cell-based
Plasmodium falciparum [34] = assay: Antiplasmodial activity against Plasmodium flaciparum NF54 stage V gametocytes infected in Anopheles stephensi with parasite infected blood meal assessed as reduction in oocyst count at 100 nM measured 7 days post blood infection by light microscopic analysis relative to control; format: functional; parameters: scale not given: the % may be the effect or the level left; conditions: time 7 day
Procedure, shortened: (§2)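 Stage V gametocytes of P. falciparum NF54 were treated with compound and fed to Anopheles stephensi in a standard membrane feeding assay. Midguts were dissected 7 days after the blood meal and oocysts counted. Results were given as average oocyst intensity ± SEM, with a t test against vehicle.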

Plasmodium falciparum [35] = assay: Antiplasmodial activity against Plasmodium flaciparum NF54 stage V gametocytes infected in Anopheles stephensi with parasite infected blood meal assessed as reduction in oocyst count at 500 nM measured 7 days post blood infection by light microscopic analysis relative to control; format: functional; parameters: scale not given: the % may be the effect or the level left; conditions: time 7 day; procedure, shortened: as §2
Plasmodium berghei [36] = assay: Antimalarial activity against Plasmodium berghei ANKA infected in female BALB/c mouse assessed as parasitemia at 50 mg/kg, po measured for 2 to 72 hrs post infection by Giemsa staining based light microscopy; format: functional; conditions: time 2-72 hrs
Plasmodium berghei [37] = assay: Antimalarial activity against Plasmodium berghei ANKA infected in female BALB/c mouse assessed as reduction in parasitemia at 50 mg/kg, po measured for 2 to 72 hrs post infection by Giemsa staining based light microscopy; format: functional; parameters: scale not given: the % may be the effect or the level left; conditions: time 2-72 hrs
[38] = Tmax in CD-1 mouse at 20 mg/kg, po; format: ADME, organism-based; conditions: in vivo
[39] = Cmax in CD-1 mouse at 20 mg/kg, po; format: ADME, organism-based; conditions: in vivo
[40] = AUC (0 to last) in CD-1 mouse at 20 mg/kg, po; format: ADME, organism-based; conditions: in vivo
[41] = Half life in CD-1 mouse at 20 mg/kg, po; format: ADME, organism-based; conditions: in vivo
[42] = Clearance in CD-1 mouse at 20 mg/kg, po; format: ADME, organism-based; conditions: in vivo

| SMILES | EC50 (Plasmodium falciparum [1]) | CC50 (HepG2) | solubility kinetic [2] | intrinsic clearance (CLint) [3] | intrinsic clearance (CLint) [4] | intrinsic clearance (CLint) [5] | logD [6] | EC50 (Plasmodium falciparum [7]) | EC50 (Plasmodium falciparum [8]) | EC50 (Plasmodium falciparum [9]) | EC50 (Plasmodium falciparum [10]) | EC50 (Plasmodium falciparum [17]) | EC50 (Plasmodium falciparum [18]) | EC50 (Plasmodium falciparum [19]) | EC50 (Plasmodium falciparum [20]) | EC50 (Plasmodium falciparum [21]) | EC50 (Plasmodium falciparum [24]) | EC50 (Plasmodium falciparum [25]) | other results |
| --- | --- | --- | --- | --- | --- | --- | --- | --- | --- | --- | --- | --- | --- | --- | --- | --- | --- | --- | --- |
| COc1cc(NC(=O)Cn2ccc3cc(F)c(-c4cnn(C)c4)cc32)cc(OC)c1OC | 7 nM | > 40000 nM | 2.7 µM (≈ 1.18 µg/mL) | 69 µL/min/mg | 90 µL/min/mg | 1.9 uL/min/10^6 cells | 3.2 | 4 nM | 47 nM | 44 nM | 44 nM | 10 nM | 42 nM | 40 nM | 19 nM | 23 nM | 190 nM | 180 nM | IC50 (Plasmodium falciparum [11]): 17.3 nM; Activity (Plasmodium falciparum [12]): Active; Activity (Plasmodium falciparum [13]): Active; Activity (Plasmodium falciparum [14]): Active; log10MIR (Plasmodium falciparum [15]): 8.7; Activity (Plasmodium falciparum [16]): Active; Activity (Plasmodium falciparum [22]): Active; Activity (Plasmodium falciparum [23]): ~24% |
| C[C@H]1Cc2c([nH]c3cc(Cl)c(F)cc23)[C@@]2(N1)C(=O)Nc1ccc(Cl)cc12 [CIPARGAMIN] |  |  |  |  |  |  |  | 1 nM | < 2 nM | < 2 nM | 2 nM | 4 nM | > 100 nM | 3 nM | 2 nM | 4 nM |  |  | Activity (Plasmodium falciparum [26]): inactive; Activity (Plasmodium falciparum [27]): inactive; Activity (Plasmodium falciparum [28]): inactive; Activity (Plasmodium falciparum [29]): inactive; Activity (Plasmodium falciparum [30]): inactive; Activity (Plasmodium falciparum [31]): ~24% |
| COc1cc(NC(=O)Cn2cc(Cl)c3cc(F)c(-c4cnn(C)c4)cc32)cc(OC)c1OC | 13 nM | > 40000 nM | < 2.5 µM | < 3.5 µL/min/mg | 6.8 µL/min/mg | 2.6 uL/min/10^6 cells | 4.8 |  |  |  |  |  |  |  |  |  | 210 nM | 250 nM | permeability [32]: 1.5 10^-6 cm/s; permeability [33]: 0.8 10^-6 cm/s; Activity (Plasmodium falciparum [34]): 59%; Activity (Plasmodium falciparum [35]): 83%; Activity (Plasmodium berghei [36]): 15.3%; Activity (Plasmodium berghei [37]): 55%; Tmax [38]: 5.33 h; Cmax [39]: 700 ng/mL; AUC(0-t) [40]: 8190 ng·h/mL; half-life [41]: 2.16 h; CL/F [42]: 42 mL/min/kg |
